pIC50, pKd: −log10 of the molar value.
Legend:
[1] = target: λB site DNA hairpin duplex; assay: Biosensor-SPR direct binding of compounds to immobilized λB site DNA hairpin; conditions: read-out: KD for the λB site
[2] = tested on: PU.1-λB complex (PU.1 ETS domain on immobilized λB site hairpin); assay: Biosensor-SPR PU.1-DNA complex inhibition; assay type: binding, murine
Procedure, shortened: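 Murine PU.1 ETS domain (residues 167–272), expressed in E. coli, on a Biacore T200 biosensor. 5′-Biotinylated λB-site hairpin DNA immobilised on CM4 chips. Protein injected at constant 100 nM to saturate DNA sites, with graded compound concentrations added to the protein solution. Loss of protein signal plotted against compound concentration. Transition midpoint taken as IC50.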

| SMILES | pKd [1] | Inhibition of PU.1 binding (in words) [2] | pIC50 ([2]; read-out: IC50 of PU.1 binding inhibition) |
| --- | --- | --- | --- |
| N=C(N)c1ccc(-c2ccc(-c3ccc(C(=N)N)cc3)o2)cc1 [DB75, furamidine] | 6.28 | does not inhibit PU.1 binding | – |
| N=C(N)c1ccc(-c2ccc(-c3ccc(C(=N)N)cc3)[se]2)cc1 [DB1213] | – | – | ~5.82 |

Source: publication PMC3902942 (Nucleic Acids Research, 2013)
